Source: PubChem BioAssay (several laboratories)
This is a sample that favours compounds with a hit; in the whole collection about 4.7% have one here.
MPTP block: inhibitors of mitochondrial permeability transition pore; actives 1.4% (n = 360,000); inhibition, % at 10 µM; isolated mouse mitochondria, Ca2+ swelling absorbance, 30 min; AID 602449;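 active = inhibition of 50% or more, scaled per plate between neutral and stimulator controls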
NR3A LBD binder: modulators (binders) of human NR3A ligand-binding domain; Tm shift relative to glycine control, % at 25 µM; actives 2.5% (n = 340,000); NR3A LBD differential scanning fluorimetry, Tm shift; 0% = protein alone, 100% = glycine-bound protein; AID 1259313;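 active = melting temperature shift of at least 10% of the positive control shift, at one fixed dose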
ADAM17 inh: ADAM17 inhibition, QFRET primary screen | actives 0.83% (n = 370,000) | recombinant ADAM17, EDANS/DABCYL FRET peptide cleavage | AID 720648 | P78536 | inhibition, % at 6.95 µM;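 active = inhibition above the mean of compounds lying between control limits plus 3 SD, set per campaign, cut at about 8.5% in these data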
Target sequence (P78536 215-824 limits assumed): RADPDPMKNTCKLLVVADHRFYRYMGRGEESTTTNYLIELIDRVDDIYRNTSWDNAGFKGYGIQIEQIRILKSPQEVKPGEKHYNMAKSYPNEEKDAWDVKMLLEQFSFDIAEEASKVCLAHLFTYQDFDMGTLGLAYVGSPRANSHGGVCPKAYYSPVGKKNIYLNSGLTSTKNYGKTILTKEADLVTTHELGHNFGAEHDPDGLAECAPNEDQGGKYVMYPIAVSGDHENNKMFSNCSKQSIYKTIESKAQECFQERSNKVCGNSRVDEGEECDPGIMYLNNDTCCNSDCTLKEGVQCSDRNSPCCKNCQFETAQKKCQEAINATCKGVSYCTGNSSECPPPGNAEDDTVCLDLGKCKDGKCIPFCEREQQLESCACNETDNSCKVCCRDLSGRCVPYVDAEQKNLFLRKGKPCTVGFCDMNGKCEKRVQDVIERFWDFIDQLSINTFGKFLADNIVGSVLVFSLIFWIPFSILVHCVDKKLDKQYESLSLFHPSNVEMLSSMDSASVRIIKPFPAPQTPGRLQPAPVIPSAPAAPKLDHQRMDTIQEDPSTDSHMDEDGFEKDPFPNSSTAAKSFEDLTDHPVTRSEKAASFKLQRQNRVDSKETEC
MT1-MMP act inh: MT1-MMP (human) activation inhibition; GFP/RFP ratio change, % at 20 µM; actives 0.061% (n = 360,000); AID 651647; HT1080 RFP-PRO-GFP cells, GFP/RFP ratio fluorescence, overnight; percent of plate control window, DMSO zero; P50281;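 active = GFP/RFP ratio change of at least 30% with cell ATP level not reduced by more than half and red fluorescence within 50% of control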
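system = RFP-PRO-GFP reporter HT1080 cells | dosing = 20 µM single dose, 1% DMSO | timing = overnight cell settling, then overnight compound exposure, 37 °C, 5% CO2 | read-out basis = GFP/RFP fluorescence ratio | controls = DMSO and RFP-L50D-GFP cell wells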
SKN-1 inh: blocks SKN-1 activity in C. elegans | C. elegans VP596 Pgst-4::GFP/RFP ratio, acrylamide-induced, 24 h | inhibition, % at 21.8 µM | actives 0.49% (n = 360,000);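 active = interference check ratio from 0.5 to 1.5 plus GFP to RFP signal ratio inhibition reaching or exceeding a fixed threshold, cut at about 30% in these data, passing the limit was not always enough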
ADAM10 inh: ADAM10 inhibition, QFRET primary screen; AID 720582; recombinant ADAM10, EDANS/DABCYL FRET peptide cleavage, 3 h; O14672; inhibition, % at 7 µM; actives 0.62% (n = 370,000);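 active = inhibition above a per-campaign cutoff equal to the mean of compounds falling between control-based bounds plus 3 SD, cut at about 20% in these data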
MPTP counter: Rhodamine 123 counter-screen of mitochondrial pore hits. shares compounds with MPTP block. isolated mitochondria, membrane potential, Rhodamine 123 fluorescence. inhibition, % at 10 µM. actives 78% (n = 5,000). AID 624504; in the data active = inhibition above about 22%
MPTP abs DR: dose response confirmation of mitochondrial permeability transition pore inhibitors; shares compounds with MPTP block; isolated mitochondria swelling, absorbance; IC50, µM; actives 58% (n = 780); in the data active = IC50 below about 20 µM
MPTP counter DR: active in counter-screen for permeability transition pore inhibitors | shares compounds with MPTP block | isolated mitochondria counterscreen, fluorescence read-out | IC50, µM | actives 49% (n = 780) | AID 651564; in the data active = IC50 below about 80 µM
Each line names hits and unclear results; the compound was inactive in the other large screens (follow-up assays come after a bar, where shown).

Oc1c(Br)cc(Br)cc1/C=N/NC(=S)N[C@H]1CC2C=CC1C2 (some centres not stated)	MPTP block 84, NR3A LBD binder 14 | MPTP counter 58
O=C(CCCN1CCC(O)(c2cccc(C(F)(F)F)c2)CC1)c1ccc(F)cc1	none
Cc1ccc(NC(=O)C2CC(O)CN2C(=O)OCc2ccccc2)c(C)c1 (configuration not stated)	none
N#Cc1c(NC(=S)NC(=O)Cc2cccs2)sc2c1CCCCC2	MPTP block 84.0, NR3A LBD binder 19.9 | MPTP counter 74.1
C=CC[n+]1c(-c2ccc(OC)c(OC)c2)csc1NNC(=O)Nc1ccccc1	MPTP block 63.5 | MPTP counter 31.1
Cc1ccccc1C(=O)N1CCN(c2ccc(NC(=O)c3ccco3)cc2Cl)CC1	none
CCOC(=O)c1ccc(NC(=O)Nc2ccc(F)cc2)cc1	MPTP block 97.1, NR3A LBD binder 35.0 | MPTP counter 84.9
COc1ccc(/C=C(\C#N)c2nc3ccccc3[nH]2)cc1O	none
C[C@@H]1CN([C@H](C)CO)C(=O)c2cc(NC(=O)Nc3ccc(F)cc3)ccc2O[C@@H](C)CCCCO[C@@H]1CN(C)C(=O)CCCN(C)C	none (no result: MPTP block, NR3A LBD binder, MT1-MMP act inh, SKN-1 inh)
CNC(=S)N/N=C/c1cc(Br)cc(Br)c1O	MPTP block 88 | MPTP counter 60
COC(=O)[C@]12C[C@H](CC(=O)NCCCCc3ccccc3)C(=O)N(Cc3cccc4ccccc34)C1=C[C@H](C(C)(C)C)O[C@@H]2C	none (no result: MPTP block, NR3A LBD binder, MT1-MMP act inh, SKN-1 inh)
CCC(=O)N1CCc2cc(S(=O)(=O)Nc3ccc4c(c3)OCCO4)ccc21	MPTP block 81.2 | MPTP counter 58.5
CC12CCC(=O)C=C1CCC1C2CCC2(C)C(c3csc(N)n3)CCC12 (configuration not stated)	MPTP block 87, ADAM10 inh 24 | MPTP counter 92
CN(C)c1ccc(NC(=O)Nc2cccc3ccccc23)cc1	none
O=C(N=C1SC2CS(=O)(=O)CC2N1c1ccc(Br)cc1Cl)C1CC1 (configuration not stated)	none
CCCNC(=O)Nc1nnc(C2CC2)s1	none
CCc1cc(C(=O)N2CCCC(CNS(=O)(=O)c3cccs3)C2)n(C)n1 (configuration not stated)	none
COc1ccc(C2CC(c3ccccc3)=NN2C(=O)COC(=O)c2cccc(O)c2)cc1 (configuration not stated)	none
CCOC(=O)CC1CCCCN1C(=O)c1cc(COc2cccc3cnccc23)on1 (configuration not stated)	MPTP block 102 | MPTP counter 112
O=C(/C(=C/c1ccc(Cl)cc1)c1nc2ccccc2[nH]1)c1cccs1	MPTP block 65.5 (no result: ADAM17 inh, ADAM10 inh) | MPTP counter 75.4
O=S(=O)(Nc1ccc(Cl)cc1NS(=O)(=O)c1ccccc1)c1ccccc1	MPTP block 89 | MPTP counter 65
CCCCC/C=N/NC(=O)c1[nH]c2ccc([N+](=O)[O-])cc2c1C	MPTP block 76.2 | MPTP counter 72.7
CC(C)(C)c1ccc(NC(=O)Nc2ccc(F)cc2)cc1	MPTP block 98.6, NR3A LBD binder 14.4 | MPTP counter 88.3
CCC(=O)c1ccc2c(c1)N(CCCN(C)C)c1ccccc1S2	MPTP block 71.7 | MPTP counter inactive
CSc1nsc(/C=C/Nc2ccc(F)cc2)c1C#N	MPTP block 59.5 | MPTP counter 31.2
Cc1ccc(NC(=O)C2C3C=CC4(O3)C2C(=O)N(CCN2CCOCC2)C4C(=O)NC2CCCCC2)cc1C (configuration not stated)	none
O=C(NCc1ccc(Cl)cc1)C1=Cc2cc(Cl)ccc2OC1	MPTP block 78.1 | MPTP counter 89.3
CCC(C)NCCCOc1ccc(Cl)cc1C(C)(C)C (configuration not stated)	none
Cc1ccc2nc(-c3cccc(NC(=O)c4ccc5c(c4)OCCO5)c3)oc2c1	none
CCCCc1nnc(SC(C)C(=O)Nc2nccs2)n1C (configuration not stated)	none
Cc1ccc(C2CC2C(=O)NNC(=S)Nc2ccc(Cl)cc2)cc1 (configuration not stated)	MPTP block 52.6, NR3A LBD binder 11.7 | MPTP counter 72.7
O=C(NCc1ccncc1)c1ccc(-c2ccc(F)c(F)c2)c2ccoc12	MPTP block 91, SKN-1 inh 62 (no result: NR3A LBD binder) | MPTP counter 87
CC1(O)CC(c2ccc(Cl)cc2)=NN1C(=O)c1ccc([N+](=O)[O-])cc1 (configuration not stated)	MPTP block 73 | MPTP counter 81
CCOC(=O)c1c(CC(C)C)csc1NC(=O)c1ccccc1C(=O)O	none
c1ccc2c(c1)oc1c(N3CCN(Cc4ccc5c(c4)OCO5)CC3)ncnc12	MPTP block 86 | MPTP counter 77
O=C(Nc1ccc(Cl)cc1)c1ccc2snnc2c1	none
Cc1ccc(NC(=O)COc2ccc(C(=O)c3ccccc3)cc2)c(O)c1	MPTP block 82 | MPTP counter 97
Cn1c(SCC(=O)c2ccccc2)nnc1-c1ccco1	none
Oc1cccc(C(O)CNCc2ccc(OCc3ccc(Cl)cc3Cl)cc2)c1 (configuration not stated)	MPTP block 82.9 | MPTP counter inactive | MPTP abs DR 6.74 | MPTP counter DR 43
O=C(COc1ccc([N+](=O)[O-])cc1)NNC(=O)Nc1ccc([N+](=O)[O-])cc1	MPTP block 67.3 | MPTP counter 96.2
COc1c2ccoc2c(OC)c2oc(=O)ccc12	none
C=CCOc1ccccc1CN1CCC(Oc2ccc(C(=O)N3CCCC3)cc2)CC1	none
CN1OC[C@@H]2CN(Cc3cc(Cl)cc(Cl)c3)[C@H](c3cccc(Oc4ccccc4)c3)C[C@@H]21	none
COC(=O)c1ccc(NC(=O)Nc2ccc([N+](=O)[O-])cc2)cc1	MPTP block 94.5, NR3A LBD binder 34.0 | MPTP counter 84.9
CC1CCC(C(C)C)C(OCC(O)CN2CCN(Cc3ccccc3)CC2)C1 (configuration not stated)	MPTP block 86 | MPTP counter inactive | MPTP abs DR inactive | MPTP counter DR 40
C[C@H]1c2cccc(O)c2C(O)=C2C(=O)[C@]3(O)C(O)=C(C(N)=O)C(=O)[C@@H](N(C)C)[C@@H]3[C@@H](O)[C@@H]21	MPTP block 80 (no result: ADAM17 inh, ADAM10 inh) | MPTP counter inactive
COc1ccc(-c2cc(=O)n(-c3ccc([N+](=O)[O-])cc3)[nH]2)cc1	MPTP block 97 | MPTP counter 71
